Results: ChEMBL document CHEMBL3232837, “Synthesis and evaluation of new Hsp90 inhibitors based on a 1,4,5-trisubstituted 1,2,3-triazole scaffold” (J Med Chem, 2014)
The source made the active and inactive calls. The calls are words filed in the database; no cut-off is given here.

How the values were obtained:
[1] = Metabolic stability in human plasma assessed as compound remaining at 5 uM measured at 120 mins by LC/MS analysis; format: ADME, cell-free
How it was run: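 Compound added to human plasma at 5 µM final and incubated at 37 °C for up to 120 min. Samples quenched in two volumes of chilled acetonitrile and centrifuged at 4 °C. Remaining compound quantified by LC/MS.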

[2] = test system: Mus musculus; assay: (§1) In vivo inhibition of HSP90 in human GTL16 cells overexpressing c-Met xenografted in CD-1 nude mouse assessed as induction of HSP70 protein expression at 5 mg/kg, ip administered as q2d/week for 2 weeks starting 3 days after tumor injection measured at 6 hrs post last dose by Western blot analysis; format: functional, organism-based; parameters: dose 5 mg/kg
How it was run: (§2)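 Nude-mouse s.c. xenografts given i.p. compound from day 3. Tumors excised 2 h (A431) or 6 h (GTL-16) after last dose and homogenized in tissue protein extraction reagent with 10 µg/ml protease inhibitor cocktail. Whole lysates analysed by Western blot with actin as loading control; two tumor samples per group shown.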

[3] = biological target: Heat shock protein HSP 90-beta (Homo sapiens) (UniProt P08238); assay: Inhibition of HSP90 in human A431 cells overexpressing EGFR assessed as downregulation of AKT protein expression after 24 hrs by Western blot analysis; format: cell-based; conditions: A-431
Heat shock protein HSP 90-beta (Homo sapiens), sequence (P08238 whole entry): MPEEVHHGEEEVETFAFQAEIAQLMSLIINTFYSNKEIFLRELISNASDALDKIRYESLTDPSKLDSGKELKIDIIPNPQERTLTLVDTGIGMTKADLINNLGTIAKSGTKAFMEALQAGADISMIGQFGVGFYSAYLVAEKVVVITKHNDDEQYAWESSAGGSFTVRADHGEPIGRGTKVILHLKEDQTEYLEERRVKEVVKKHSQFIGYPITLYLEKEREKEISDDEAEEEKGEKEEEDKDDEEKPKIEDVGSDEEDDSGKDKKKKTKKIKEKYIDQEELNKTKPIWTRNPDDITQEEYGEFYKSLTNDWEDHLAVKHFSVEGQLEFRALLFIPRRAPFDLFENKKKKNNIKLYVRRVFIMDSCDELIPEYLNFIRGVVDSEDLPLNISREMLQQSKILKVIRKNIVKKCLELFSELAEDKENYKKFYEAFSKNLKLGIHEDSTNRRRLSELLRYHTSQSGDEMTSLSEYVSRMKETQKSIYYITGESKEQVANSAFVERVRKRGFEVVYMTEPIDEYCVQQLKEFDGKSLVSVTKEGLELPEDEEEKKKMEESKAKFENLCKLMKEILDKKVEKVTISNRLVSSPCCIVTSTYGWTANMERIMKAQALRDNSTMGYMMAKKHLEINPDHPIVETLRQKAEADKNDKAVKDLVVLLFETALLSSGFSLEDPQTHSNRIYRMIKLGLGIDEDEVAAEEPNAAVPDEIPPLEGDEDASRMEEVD
How it was run: (§3)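 A431 cells treated 24 h after seeding for 24 h over a concentration range; 17-DMAG 0.2 µM as reference. Cells lysed in RIPA buffer with protease and phosphatase inhibitors, protein measured by Bradford. Equal protein run on SDS-PAGE and blotted to nitrocellulose, then probed for EGFR, Cdk4, Akt, Hsp70 and actin. ECL detection; densitometry normalized to β-actin. Run at least twice.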

[4] = test system: NCI-H460; assay: Induction of apoptosis in human NCI-H460 cells assessed as cell with hypodiploid DNA content at 2 times IC50 after 24 to 72 hrs by propidium iodide staining-based FACS flow cytometric analysis; format: functional
[5] = biological target: Heat shock protein HSP 90-beta (Homo sapiens) (UniProt P08238); assay: Inhibition of HSP90 in human A431 cells overexpressing EGFR assessed as induction of HSP70 protein expression after 24 hrs by Western blot analysis; format: cell-based; conditions: A-431; how it was run: as §3
[6] = test system: Mus musculus; assay: Toxicity in CD-1 nude mouse xenografted with human GTL16 cells overexpressing c-Met assessed as mortality at 5 mg/kg, ip administered as q2d/week for 2 weeks starting 3 days after tumor injection measured on day 5 post last dose relative to vehicle-treated control; format: organism-based; parameters: dose 5 mg/kg, route intraperitoneal; conditions: in vivo
How it was run: (§4)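 S.c. right-flank xenografts, 5 × 10^6 cells, in female athymic nude mice 5-6 weeks old. Intraperitoneal dosing in 10 mL/kg from day 3 post-implant. Lethal toxicity counted as deaths in treated mice occurring before the first control mouse died, reported as dead/treated (8 per group). Body weight loss was also tracked from the first treatment day.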

[7] = test system: NCI-H460; assay: Cell cycle arrest in human NCI-H460 cells assessed as accumulation at G2/M phase at 2 times IC50 after 24 to 72 hrs by propidium iodide staining-based FACS flow cytometric analysis; format: functional
[8] = test system: NCI-H460; assay: Cytotoxicity against human NCI-H460 cells assessed as growth inhibition after 72 hrs by SRB assay; format: functional, cell-based; conditions: NCI-H460, 72 h
How it was run: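 NCI-H460 cells grown in RPMI-1640 with 10% heat-inactivated FBS, seeded at about 10% confluence and allowed 24 h recovery. Exposed to graded drug concentrations or solvent for 72 h. Surviving fraction measured by sulforhodamine B. IC50 is the concentration giving a 50% drop in cell number vs vehicle, from dose-response curve fitting; mean of n=4 with SD.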

[9] = test system: Mus musculus; assay: In vivo inhibition of HSP90 in human A431 cells overexpressing EGFR xenografted in CD-1 nude mouse assessed as downregulation of AKT protein expression at 5 mg/kg, ip administered as q2d/week for 2 weeks starting 3 days after tumor injection measured at 2 hrs post last dose by Western blot analysis; format: functional, organism-based; parameters: dose 5 mg/kg; conditions: A-431; how it was run: as §2
[10] = test system: Mus musculus; assay: In vivo inhibition of HSP90 in human A431 cells overexpressing EGFR xenografted in CD-1 nude mouse assessed as induction of HSP70 protein expression at 5 mg/kg, ip administered as q2d/week for 2 weeks starting 3 days after tumor injection measured at 2 hrs post last dose by Western blot analysis; format: functional, organism-based; parameters: dose 5 mg/kg; conditions: A-431; how it was run: as §2
[11] = test system: Mus musculus; assay: In vivo inhibition of HSP90 in human A431 cells overexpressing EGFR xenografted in CD-1 nude mouse assessed as downregulation of EGFR protein expression at 5 mg/kg, ip administered as q2d/week for 2 weeks starting 3 days after tumor injection measured at 2 hrs post last dose by Western blot analysis; format: functional, organism-based; parameters: dose 5 mg/kg; conditions: A-431; how it was run: as §2
[12] = biological target: Heat shock protein HSP 90-alpha (Homo sapiens, UniProt P07900); assay: Displacement of GM-FITC from full-length recombinant human Hsp90-alpha after 4 hrs by fluorescence polarization assay
[13] = test system: Mus musculus; assay: Toxicity in CD-1 nude mouse xenografted with human GTL16 cells overexpressing c-Met assessed as body weight loss at 5 mg/kg, ip administered as q2d/week for 2 weeks starting 3 days after tumor injection measured on day 5 post last dose relative to vehicle-treated control; format: organism-based; parameters: dose 5 mg/kg, route intraperitoneal; conditions: in vivo
How it was run: (§5)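 Female athymic nude mice carrying s.c. xenografts, dosed i.p. (mg/10 mL/kg per administration) starting 3 days after tumor injection. BWL% = 100 − (mean BW day x/mean BW day 1 × 100), day 1 being the first treatment day. Maximum BWL% recorded. Lethal toxicity counted as deaths before the first control death.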

[14] = Antitumor activity against human GTL16 cells overexpressing c-Met xenografted in CD-1 nude mouse assessed as tumor growth inhibition at 5 mg/kg, ip administered as q2d/week for 2 weeks starting 3 days after tumor injection measured on day 5 post last dose relative to vehicle-treated control; format: functional; conditions: GTL 16, ip, route intraperitoneal, read-out: TGI
How it was run: (§6)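 Female athymic nude mice, 5-6 weeks old, inoculated s.c. in right flank with 5 × 10^6 exponentially growing tumor cells. Intraperitoneal dosing in 10 mL/kg, starting 3 days post-implant. Tumor volume = d²·D/2 from calipered shortest and longest diameters, measured biweekly. TVI% = 100 − (mean TV treated/mean TV control × 100), scored 5 days after last dose. Mann-Whitney test vs vehicle group; 8 mice per group.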

[15] = test system: Mus musculus; assay: as §1, with “downregulation” for “induction”, “AKT” for “HSP70”; format: functional, organism-based; parameters: dose 5 mg/kg; how it was run: as §2
[16] = test system: Mus musculus; assay: Toxicity in CD-1 nude mouse xenografted with human A431 cells overexpressing EGFR assessed as mortality at 5 mg/kg, ip administered as q2d/week for 2 weeks starting 3 days after tumor injection measured on day 5 post last dose relative to vehicle-treated control; format: organism-based, A-431; parameters: dose 5 mg/kg, route intraperitoneal; conditions: in vivo; how it was run: as §4
[17] = test system: Mus musculus; assay: as §1, with “downregulation” for “induction”, “c-Met” for “HSP70”; format: functional, organism-based; parameters: dose 5 mg/kg; how it was run: as §2
[18] = biological target: Heat shock protein HSP 90-beta (Homo sapiens) (UniProt P08238); assay: Inhibition of HSP90 in human A431 cells overexpressing EGFR assessed as downregulation of CDK4 protein expression after 24 hrs by Western blot analysis; format: cell-based; conditions: A-431; how it was run: as §3
[19] = test system: A-431; assay: Antitumor activity against human A431 cells overexpressing EGFR xenografted in CD-1 nude mouse assessed as tumor growth inhibition at 5 mg/kg, ip administered as q2d/week for 2 weeks starting 3 days after tumor injection measured on day 5 post last dose relative to vehicle-treated control; format: functional; conditions: A-431, ip, route intraperitoneal, read-out: TGI; how it was run: as §6
[20] = test system: Mus musculus; assay: In vivo inhibition of HSP90 in human A431 cells overexpressing EGFR xenografted in CD-1 nude mouse assessed as downregulation of CDK4 protein expression at 5 mg/kg, ip administered as q2d/week for 2 weeks starting 3 days after tumor injection measured at 2 hrs post last dose by Western blot analysis; format: functional, organism-based; parameters: dose 5 mg/kg; conditions: A-431; how it was run: as §2
[21] = test system: Mus musculus; assay: as §1, with “downregulation” for “induction”, “CDK4” for “HSP70”; format: functional, organism-based; parameters: dose 5 mg/kg; how it was run: as §2
[22] = test system: Mus musculus; assay: Toxicity in CD-1 nude mouse xenografted with human A431 cells overexpressing EGFR assessed as body weight loss at 5 mg/kg, ip administered as q2d/week for 2 weeks starting 3 days after tumor injection measured on day 5 post last dose relative to vehicle-treated control; format: organism-based, A-431; parameters: dose 5 mg/kg, route intraperitoneal; conditions: in vivo; how it was run: as §5
[23] = biological target: Heat shock protein HSP 90-beta (Homo sapiens) (UniProt P08238); assay: Inhibition of HSP90 in human A431 cells overexpressing EGFR assessed as downregulation of EGFR protein expression after 24 hrs by Western blot analysis; format: cell-based; conditions: A-431; how it was run: as §3

## CCNC(=O)c1nnn(-c2cc(C(C)C)c(O)cc2O)c1-c1ccc(CN2CCOCC2)cc1
[1]
  remaining at 2 h, 5 µM: 65%
[2]
  inhibition: Active
[3]
  inhibition: Dose-dependent effect
[4]
  Activity: Active
[5]
  inhibition: Dose-dependent effect
[6]
  Activity: Non-toxic
[7]
  Activity: Active
[8]
  IC50: 4 nM
[9]
  inhibition: Active
[10]
  inhibition: Active
[11]
  inhibition: Active
[12]
  IC50: < 5 nM
[13]
  Imax: 17%
[14]
  inhibition in vivo at 5 mg/kg: 42%
[15]
  inhibition: Active
[16]
  Activity: Non-toxic
[17]
  inhibition: Active
[18]
  inhibition: Dose-dependent effect
[19]
  inhibition in vivo at 5 mg/kg: 49%
[20]
  inhibition: Active
[21]
  inhibition: Active
[22]
  Imax: 1%
[23]
  inhibition: Dose-dependent effect
